Measured values as given in ChEMBL document CHEMBL1649256, “Comparison of assessment of oxygen consumption, Etest, and CLSI M38-A2 broth microdilution methods for evaluation of the susceptibility of Aspergillus fumigatus to posaconazole” (2009).

Key:
Assay type in all cases: functional
Aspergillus fumigatus [1] = experiment: Antimicrobial activity against Aspergillus fumigatus isolate 21 after 48 hrs by Etest; settings: isolate 21, 48 h
Summary of the method: (§1)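 Etest strips on RPMI 1640 agar with 2% glucose, pH 7.0, run per manufacturer's instructions. Incubated at 35°C; MIC read at 48 h.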

Aspergillus fumigatus [2] = experiment: Antimicrobial activity against Aspergillus fumigatus isolate 37 after 48 hrs by Etest; settings: isolate 37, 48 h
Summary of the method: (§2)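 Posaconazole Etest strips on RPMI 1640 agar with 2% glucose, pH 7.0, run per the strip maker's instructions. Incubated at 35°C. MIC read at 24 h and at 48 h, matching the time in each line.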

Aspergillus fumigatus [3] = experiment: Antimicrobial activity against Aspergillus fumigatus isolate 50 by oxygen consumption method
Aspergillus fumigatus [4] = experiment: Antimicrobial activity against Aspergillus fumigatus isolate 32 by oxygen consumption method
Summary of the method: (§3)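 Conidial suspension in RPMI 1640 broth, tested at two posaconazole levels (0.25 and 2 μg/ml). Agitated for 12 h at 37°C in a biological oxygen monitor. MIC derived from continuous monitoring and quantification of the available oxygen.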

Aspergillus fumigatus [5] = experiment: Antimicrobial activity against Aspergillus fumigatus isolate 20 after 24 hrs by Etest; settings: isolate 20, 24 h
Summary of the method: (§4)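 Posaconazole Etest strips placed on RPMI 1640 agar with 2% glucose, pH 7.0, and run per the strip maker's instructions. Incubation at 35°C, with the MIC read at 24 h and at 48 h.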

Aspergillus fumigatus [6] = experiment: Antimicrobial activity against Aspergillus fumigatus isolate 49 by oxygen consumption method
Aspergillus fumigatus [7] = experiment: Antimicrobial activity against Aspergillus fumigatus isolate 16 after 48 hrs by Etest; settings: isolate 16, 48 h; summary of the method: as §4
Aspergillus fumigatus [8] = experiment: Antimicrobial activity against Aspergillus fumigatus isolate 8 after 24 hrs by Etest; settings: isolate 8, 24 h
Aspergillus fumigatus [9] = experiment: Antimicrobial activity against Aspergillus fumigatus isolate 5 by CLSI M38-A2 broth microdilution method
Aspergillus fumigatus [10] = experiment: Antimicrobial activity against Aspergillus fumigatus isolate 28 after 24 hrs by Etest; settings: isolate 28, 24 h
Summary of the method: (§5)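 Etest strips on RPMI 1640 agar with 2% glucose, pH 7.0, run per manufacturer's instructions. Incubated at 35°C; MIC read at 24 h.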

Aspergillus fumigatus [11] = experiment: Antimicrobial activity against Aspergillus fumigatus isolate 32 after 24 hrs by Etest; settings: isolate 32, 24 h; summary of the method: as §2
Aspergillus fumigatus [12] = experiment: Antimicrobial activity against Aspergillus fumigatus isolate 5 after 24 hrs by Etest; settings: isolate 5, 24 h
Aspergillus fumigatus [13] = experiment: Antimicrobial activity against Aspergillus fumigatus isolate 21 by oxygen consumption method
Summary of the method: (§6)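 Conidial suspension in RPMI 1640 broth, 1.5 ml, with two drug concentrations (0.25 and 2 μg/ml). Tubes agitated 12 h at 37°C in a biological oxygen monitor. Available oxygen monitored continuously and quantified to assign the MIC.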

Aspergillus fumigatus [14] = experiment: Antimicrobial activity against Aspergillus fumigatus isolate 40 by oxygen consumption method; summary of the method: as §3
Aspergillus fumigatus [15] = experiment: Antimicrobial activity against Aspergillus fumigatus isolate 3 by CLSI M38-A2 broth microdilution method
Summary of the method: (§7)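 Reference broth microdilution per CLSI M38-A2. MIC read as absence of visible growth at 48 h. C. parapsilosis ATCC 22019 and C. krusei ATCC 6258 QC strains run in each test session.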

Aspergillus fumigatus [16] = experiment: Antimicrobial activity against Aspergillus fumigatus isolate 3 after 48 hrs by Etest; settings: isolate 3, 48 h; summary of the method: as §1
Aspergillus fumigatus [17] = experiment: Antimicrobial activity against Aspergillus fumigatus isolate 25 by oxygen consumption method; summary of the method: as §6
Aspergillus fumigatus [18] = experiment: Antimicrobial activity against Aspergillus fumigatus isolate 43 after 24 hrs by Etest; settings: isolate 43, 24 h; summary of the method: as §2
Aspergillus fumigatus [19] = experiment: Antimicrobial activity against Aspergillus fumigatus isolate 10 after 24 hrs by Etest; settings: isolate 10, 24 h; summary of the method: as §4
Aspergillus fumigatus [20] = experiment: Antimicrobial activity against Aspergillus fumigatus isolate 50 after 48 hrs by Etest; settings: isolate 50, 48 h
Aspergillus fumigatus [21] = experiment: Antimicrobial activity against Aspergillus fumigatus isolate 18 by CLSI M38-A2 broth microdilution method
Summary of the method: (§8)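 Posaconazole broth microdilution follows CLSI M38-A2. The MIC is the lowest concentration with no visible growth at 48 h. Candida parapsilosis ATCC 22019 and Candida krusei ATCC 6258 were included as QC strains in every run.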

Aspergillus fumigatus [22] = experiment: Antimicrobial activity against Aspergillus fumigatus isolate 36 after 24 hrs by Etest; settings: isolate 36, 24 h; summary of the method: as §2
Aspergillus fumigatus [23] = experiment: Antimicrobial activity against Aspergillus fumigatus isolate 4 by CLSI M38-A2 broth microdilution method
Summary of the method: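 CLSI M38-A2 broth microdilution with posaconazole. MIC taken as the lowest concentration with no visible growth at 48 h. C. parapsilosis ATCC 22019 and C. krusei ATCC 6258 were included as QC strains in every run.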

Aspergillus fumigatus [24] = experiment: Antimicrobial activity against Aspergillus fumigatus isolate 33 after 48 hrs by Etest; settings: isolate 33, 48 h; summary of the method: as §2
Aspergillus fumigatus [25] = experiment: Antimicrobial activity against Aspergillus fumigatus isolate 39 by oxygen consumption method; summary of the method: as §3
Aspergillus fumigatus [26] = experiment: Antimicrobial activity against Aspergillus fumigatus isolate 21 after 24 hrs by Etest; settings: isolate 21, 24 h; summary of the method: as §5
Aspergillus fumigatus [27] = experiment: Antimicrobial activity against Aspergillus fumigatus isolate 21 by CLSI M38-A2 broth microdilution method; summary of the method: as §7
Aspergillus fumigatus [28] = experiment: Antimicrobial activity against Aspergillus fumigatus isolate 16 by oxygen consumption method
Summary of the method: (§9)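 Conidial suspension in RPMI 1640 broth with posaconazole at 0.25 and 2 μg/ml. Tubes agitated 12 h at 37°C in a biological oxygen monitor. Available oxygen was monitored continuously, and the MIC was assigned from the oxygen quantification.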

Aspergillus fumigatus [29] = experiment: Antimicrobial activity against Aspergillus fumigatus isolate 27 by CLSI M38-A2 broth microdilution method; summary of the method: as §7
Aspergillus fumigatus [30] = experiment: Antimicrobial activity against Aspergillus fumigatus isolate 46 by oxygen consumption method
Aspergillus fumigatus [31] = experiment: Antimicrobial activity against Aspergillus fumigatus isolate 31 by CLSI M38-A2 broth microdilution method; summary of the method: as §7
Aspergillus fumigatus [32] = experiment: Antimicrobial activity against Aspergillus fumigatus isolate 11 after 24 hrs by Etest; settings: isolate 11, 24 h; summary of the method: as §4
Aspergillus fumigatus [33] = experiment: Antimicrobial activity against Aspergillus fumigatus isolate 31 by oxygen consumption method; summary of the method: as §6
Aspergillus fumigatus [34] = experiment: Antimicrobial activity against Aspergillus fumigatus isolate 38 by oxygen consumption method; summary of the method: as §3
Aspergillus fumigatus [35] = experiment: Antimicrobial activity against Aspergillus fumigatus isolate 23 after 48 hrs by Etest; settings: isolate 23, 48 h; summary of the method: as §1
Aspergillus fumigatus [36] = experiment: Antimicrobial activity against Aspergillus fumigatus isolate 48 by CLSI M38-A2 broth microdilution method
Aspergillus fumigatus [37] = experiment: Antimicrobial activity against Aspergillus fumigatus isolate 43 by oxygen consumption method
Aspergillus fumigatus [38] = experiment: Antimicrobial activity against Aspergillus fumigatus isolate 25 after 24 hrs by Etest; settings: isolate 25, 24 h; summary of the method: as §5
Aspergillus fumigatus [39] = experiment: Antimicrobial activity against Aspergillus fumigatus isolate 22 by oxygen consumption method; summary of the method: as §6
Aspergillus fumigatus [40] = experiment: Antimicrobial activity against Aspergillus fumigatus isolate 17 by oxygen consumption method; summary of the method: as §9
Aspergillus fumigatus [41] = experiment: Antimicrobial activity against Aspergillus fumigatus isolate 11 by CLSI M38-A2 broth microdilution method; summary of the method: as §8
Aspergillus fumigatus [42] = experiment: Antimicrobial activity against Aspergillus fumigatus isolate 45 after 24 hrs by Etest; settings: isolate 45, 24 h
Aspergillus fumigatus [43] = experiment: Antimicrobial activity against Aspergillus fumigatus isolate 5 after 48 hrs by Etest; settings: isolate 5, 48 h
Aspergillus fumigatus [44] = experiment: Antimicrobial activity against Aspergillus fumigatus isolate 8 by CLSI M38-A2 broth microdilution method
Aspergillus fumigatus [45] = experiment: Antimicrobial activity against Aspergillus fumigatus isolate 13 by CLSI M38-A2 broth microdilution method; summary of the method: as §8

Measured: MIC

CC[C@@H]([C@H](C)O)n1ncn(-c2ccc(N3CCN(c4ccc(OC[C@@H]5CO[C@@](Cn6cncn6)(c6ccc(F)cc6F)C5)cc4)CC3)cc2)c1=O [POSACONAZOLE]
2 µg/mL: Aspergillus fumigatus [16]
> 16 µg/mL: Aspergillus fumigatus [43]
4 µg/mL: Aspergillus fumigatus [12]
≤ 0.03 µg/mL: Aspergillus fumigatus [18]
≥ 0.5 µg/mL: Aspergillus fumigatus [6] | Aspergillus fumigatus [25] | Aspergillus fumigatus [28]
≤ 0.25 µg/mL: Aspergillus fumigatus [3] | Aspergillus fumigatus [4] | Aspergillus fumigatus [13] | Aspergillus fumigatus [14] | Aspergillus fumigatus [17] | Aspergillus fumigatus [30] | Aspergillus fumigatus [33] | Aspergillus fumigatus [34] | Aspergillus fumigatus [37] | Aspergillus fumigatus [39] | Aspergillus fumigatus [40]
1 µg/mL: Aspergillus fumigatus [9] | Aspergillus fumigatus [15]
0.125 µg/mL: Aspergillus fumigatus [2] | Aspergillus fumigatus [19] | Aspergillus fumigatus [21] | Aspergillus fumigatus [27] | Aspergillus fumigatus [29] | Aspergillus fumigatus [31] | Aspergillus fumigatus [32] | Aspergillus fumigatus [36] | Aspergillus fumigatus [42] | Aspergillus fumigatus [44] | Aspergillus fumigatus [45]
0.06 µg/mL: Aspergillus fumigatus [22] | Aspergillus fumigatus [23]
0.25 µg/mL: all other assays above
